In ChEMBL document CHEMBL1158588, “Discovery of brain-penetrant, orally bioavailable aminothienopyridazine inhibitors of tau aggregation” (J Med Chem, 2010):
≈ marks a conversion by molar mass, not a printed value. Calls of active or inactive are those of the source. The rule behind the calls is not given here.

Tests used:
Homo sapiens = organism: Homo sapiens; test: Inhibition of human full length tau40 protein-mediated bovine brain tubulin assembly at 62.5 uM by MT assembly assay
How it was run: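 Wild-type full-length human tau40 (2N4R, 25 µM) was preincubated with compound at 62.5 µM in RAB pH 6.9 for 120 min at room temperature. Bovine brain tubulin and GTP were then added, giving final concentrations of 30 µM tubulin, 20 µM tau, 50 µM compound and 2 mM GTP. Absorbance at 340 nm was read every minute for 45 min at 37 °C.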

[1] = Aqueous solubility in sodium acetate buffer at pH 7.0 by turbidimetric measurements; assay type: physicochemical
How it was run: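 Compounds were serially diluted 2.5-fold in DMSO, then diluted 100-fold into 100 mM NaOAc pH 7.0 (final 200 µM down to 0.03 µM, 1% DMSO). Plates were agitated for 2.5 h and absorbance was read at 550–700 nm with the DMSO blank subtracted. The solubility limit was taken as the concentration before the one where mean absorbance exceeded 0.03 AU.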

Plasma [2] = test: Drug level in plasma of B6C3F1 mouse at 5 mg/kg, ip by LC-MS/MS analysis; assay type: ADME, organism-based; design: dose 5 mg/kg, route intraperitoneal; details: in vivo
How it was run: (§1)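 Three female B6C3F1 mice per compound were given 5 mg/kg i.p. Brain and plasma were sampled at a single 1 h time point. Brain was homogenized 1:2 w/v in 10 mM ammonium acetate pH 5.7, and plasma was collected in EDTA. Samples were extracted with acetonitrile and quantified by LC-MS/MS MRM against spiked calibration curves. B/P was taken as the brain/plasma ratio.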

Brain = test: Drug level in brain of B6C3F1 mouse at 5 mg/kg, ip by LC-MS/MS analysis; assay type: ADME, organism-based; design: dose 5 mg/kg, route intraperitoneal; details: in vivo; how it was run: as §1
[3] = Inhibition of heparin-induced K18PL tau protein aggregation assessed as thioflavin T binding by fluorescence assay relative to control; details: concentration not given here
[4] = Inhibition of K18PL tau protein aggregation by orthogonal sedimentation based SDS-PAGE relative to control; details: concentration not given here
[5] = Inhibition of tau40 protein aggregation by orthogonal sedimentation based SDS-PAGE relative to control; design: concentration or dose not given beside the values; details: concentration not given here
HEK293 = test: Cytotoxicity against HEK293 cells up to 100 uM after 72 hrs by alamar blue assay; assay type: cell-based; details: human, hek293, 72 h
How it was run: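 HEK-293 cells were plated at 20,000 per well in DMEM with 10% FCS. After 24 h, half-log compound dilutions starting at 200 µM were added. Cells were cultured for 72 h, and viability was read by Alamar blue fluorescence. CC50 values were fitted from the curves.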

[6] = Ratio of drug level from brain to plasma of B6C3F1 mouse at 2 mg/kg, iv; assay type: ADME, organism-based; design: dose 2 mg/kg, route intravenous; details: read-out: BPR
How it was run: (§2)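 Female B6C3F1 mice, two months old, given 2 mg/kg i.v., three mice per time point at 0.5, 1, 2, 4, 8 and 16 h. Brain hemispheres were homogenized in 10 mM ammonium acetate pH 5.7, and plasma was taken from EDTA blood. Both were extracted with acetonitrile and measured by LC-MS/MS (MRM) against spiked standard curves at 4–4000 ng/mL.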

[7] = AUC (0.5 to 16 hrs) in plasma of B6C3F1 mouse at 2 mg/kg, iv; assay type: ADME, organism-based; design: time upper 16 hr, time lower 0.5 hr, dose 2 mg/kg, route intravenous; how it was run: as §2
[8] = AUC (0.5 to 16 hrs) in plasma of B6C3F1 mouse at 5 mg/kg, po; assay type: ADME, organism-based; design: time 0.5-16 hr, dose 5 mg/kg, route oral
How it was run: (§3)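 Mice were dosed by oral gavage at 5 mg/kg. […] Bioavailability was obtained by comparing plasma AUC after oral dosing with AUC after 2 mg/kg i.v.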

[9] = AUC (0.5 to 16 hrs) in brain of B6C3F1 mouse at 2 mg/kg, iv; assay type: ADME, organism-based; design: time upper 16 hr, time lower 0.5 hr, dose 2 mg/kg, route intravenous; how it was run: as §2
Plasma [10] = test: Elimination half life in plasma of B6C3F1 mouse at 2 mg/kg, iv; assay type: ADME, organism-based; design: dose 2 mg/kg, route intravenous; details: in vivo
How it was run: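 Female B6C3F1 mice received 2 mg/kg i.v., three per time point. Plasma levels were measured by LC-MS/MS with 1/x-weighted calibration, averaging triplicate injections. Half-life was derived from the elimination rate constant, taken as the slope of ln plasma concentration against time over the 4, 8 and 16 h points.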

[11] = Oral bioavailability in B6C3F1 mouse at 5 mg/kg; assay type: ADME, organism-based; details: in vivo; how it was run: as §3
[12] = Ratio of drug level from brain to plasma of B6C3F1 mouse at 5 mg/kg, ip by LC-MS/MS analysis; assay type: ADME, organism-based; design: dose 5 mg/kg, route intraperitoneal; how it was run: as §1

SMILES: CCNC(=O)c1nn(-c2ccc(Cl)cc2)c(=O)c2c(N)scc12
- inhibition (Homo sapiens): inactive
- solubility kinetic [1]: 32 µM (≈ 11.2 µg/mL)
- Drug uptake (Plasma [2]): 500 ng/mL
- Drug uptake (Brain): 886 ng/g
- inhibition [3]: 84%
- inhibition [4]: 94%
- inhibition [5]: 87%
- Activity (HEK293): Non-toxic

SMILES: CC(C)NC(=O)c1nn(-c2ccc(Cl)cc2)c(=O)c2c(N)scc12
- inhibition (Homo sapiens): inactive
- solubility kinetic [1]: 32 µM (≈ 11.6 µg/mL)
- Drug uptake (Plasma [2]): 499 ng/mL
- Drug uptake (Brain): 1100 ng/g
- inhibition [3]: 83%
- inhibition [4]: 65%
- inhibition [5]: 45%
- Activity (HEK293): Non-toxic

SMILES: CC(C)NC(=O)c1nn(-c2ccc(Br)cc2)c(=O)c2c(N)scc12
- inhibition (Homo sapiens): inactive
- solubility kinetic [1]: 13 µM (≈ 5.29 µg/mL)
- Drug uptake (Plasma [2]): 316 ng/mL
- Drug uptake (Brain): 641 ng/g
- inhibition [3]: 85%
- inhibition [4]: 58%
- inhibition [5]: 55%
- Activity (HEK293): Non-toxic

SMILES: Nc1scc2c(C(=O)O)nn(-c3ccc(Cl)cc3)c(=O)c12
- inhibition (Homo sapiens): inactive
- solubility kinetic [1]: > 200 µM
- Drug uptake (Plasma [2]): 5230 ng/mL
- Drug uptake (Brain): 121 ng/g
- inhibition [3]: 84%
- inhibition [4]: 79%
- inhibition [5]: 62%
- Activity (HEK293): Non-toxic

SMILES: CCN(C)C(=O)c1nn(-c2ccc(Cl)cc2)c(=O)c2c(N)scc12
- inhibition (Homo sapiens): inactive
- solubility kinetic [1]: 80 µM (≈ 29 µg/mL)
- Drug uptake (Plasma [2]): 138 ng/mL
- Drug uptake (Brain): 122 ng/g
- inhibition [3]: 75%
- inhibition [4]: 62%
- inhibition [5]: 58%
- Activity (HEK293): Non-toxic

SMILES: Nc1scc2c(C(=O)NC3CC3)nn(-c3ccc(Cl)cc3)c(=O)c12
- inhibition (Homo sapiens): inactive
- solubility kinetic [1]: 32 µM (≈ 11.5 µg/mL)
- Drug uptake (Plasma [2]): 823 ng/mL
- Kp [6]: 1.58
- Drug uptake (Brain): 1299 ng/g
- AUC(0-t) [7]: 297 ng·h/mL
- inhibition [3]: 83%
- AUC(0-t) [8]: 526 ng·h/mL
- inhibition [4]: 69%
- AUC(0-t) [9]: 469 ng·h/mL
- beta t1/2 (Plasma [10]): >= 2.5 hr
- inhibition [5]: 58%
- bioavailability [11]: 70%
- Activity (HEK293): Non-toxic

SMILES: CNC(=O)c1nn(-c2ccc(Cl)cc2)c(=O)c2c(N)scc12
- inhibition (Homo sapiens): inactive
- solubility kinetic [1]: 13 µM (≈ 4.35 µg/mL)
- Drug uptake (Plasma [2]): 70 ng/mL
- Drug uptake (Brain): 34 ng/g
- inhibition [3]: 78%
- inhibition [4]: 68%
- inhibition [5]: 61%
- Activity (HEK293): Non-toxic

SMILES: CN(C)C(=O)c1nn(-c2ccc(Cl)cc2)c(=O)c2c(N)scc12
- inhibition (Homo sapiens): inactive
- solubility kinetic [1]: 32 µM (≈ 11.2 µg/mL)
- Drug uptake (Plasma [2]): 30 ng/mL
- Drug uptake (Brain): 14 ng/g
- inhibition [3]: 75%
- inhibition [4]: 69%
- inhibition [5]: 69%
- Activity (HEK293): Non-toxic

SMILES: CC(C)OC(=O)c1nn(-c2ccc(Cl)cc2)c(=O)c2c(N)scc12
- inhibition (Homo sapiens): inactive
- solubility kinetic [1]: 32 µM (≈ 11.6 µg/mL)
- Drug uptake (Plasma [2]): 84 ng/mL
- Drug uptake (Brain): 436 ng/g
- inhibition [3]: 79%
- BPR [12]: 5.2
- inhibition [4]: 44%
- inhibition [5]: 61%
- Activity (HEK293): Non-toxic

SMILES: CCOC(=O)c1nn(-c2ccc(Cl)cc2)c(=O)c2c(N)scc12
- inhibition (Homo sapiens): inactive
- solubility kinetic [1]: 13 µM (≈ 4.55 µg/mL)
- Drug uptake (Plasma [2]): 20 ng/mL
- Drug uptake (Brain): 67 ng/g
- inhibition [3]: 71%
- inhibition [4]: 70%
- inhibition [5]: 48%
- Activity (HEK293): Non-toxic
